What was measured:
[1] = compound: COc1ccccc1-c1nnc(SC2=CS(=O)(=O)c3ccccc32)o1; assay: Inhibition of recombinant Cryptococcus neoformans His-tagged IMPDH expressed in Escherichia coli BL21 (DE3) at 0.3 uM assessed as Vmax for substrate using IMP as fixed substrate at 500 uM and NAD as second substrate with varying concentrations of 31.25 to 1300 uM (reference value: 1.5 microM/min)
Method in brief: (§1)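 Recombinant C. neoformans IMPDH, 100 nM final, reaction started by adding enzyme. NADH production monitored at 340 nm. Inhibitor series ran from 20 to 0.31 µM; MPA tested at 312 to 39 nM. Km and Vmax fitted to the Michaelis–Menten equation; inhibition type taken from shifts in Km and Vmax.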

[2] = compound: O=S1(=O)C=C(Sc2nnc(-c3ccccc3)o2)c2ccccc21; assay: (§2) Inhibition of recombinant Cryptococcus neoformans His-tagged IMPDH expressed in Escherichia coli BL21 (DE3) at 10 uM assessed as Vmax for substrate using IMP as fixed substrate at 500 uM and NAD as second substrate with varying concentrations of 31.25 to 1300 uM (reference value: 1.5 microM/min); method in brief: as §1
[3] = compound: COc1ccccc1-c1nnc(SC2=CS(=O)(=O)c3ccccc32)o1; assay: as §2; method in brief: as §1
[4] = substrate: COc1c(C)c2c(c(O)c1C/C=C(\C)CCC(=O)O)C(=O)OC2; settings: Cryptococcus neoformans; 0.156 uM
[5] = compound: O=S1(=O)C=C(Sc2nnc(-c3ccccc3)o2)c2ccccc21; assay: (§3) Inhibition of recombinant Cryptococcus neoformans His-tagged IMPDH expressed in Escherichia coli BL21 (DE3) at 0.3 uM assessed as Kcat for substrate using NAD as fixed substrate at 700 uM and IMP as second substrate with varying concentrations of 25 to 800 uM (reference value: 21.5 /s); method in brief: as §1
[6] = compound: COc1ccccc1-c1nnc(SC2=CS(=O)(=O)c3ccccc32)o1; assay: as §3; method in brief: as §1
[7] = compound: O=S1(=O)C=C(Sc2nnc(-c3ccccc3)o2)c2ccccc21; assay: (§4) Inhibition of recombinant Cryptococcus neoformans His-tagged IMPDH expressed in Escherichia coli BL21 (DE3) at 10 uM assessed as Kcat for substrate using IMP as fixed substrate at 500 uM and NAD as second substrate with varying concentrations of 31.25 to 1300 uM (reference value: 21.5 /s); method in brief: as §1
[8] = compound: COc1ccccc1-c1nnc(SC2=CS(=O)(=O)c3ccccc32)o1; assay: as §4; method in brief: as §1
[9] = substrate: COc1c(C)c2c(c(O)c1C/C=C(\C)CCC(=O)O)C(=O)OC2; settings: Cryptococcus neoformans; 0.078 uM
[10] = substrate: COc1c(C)c2c(c(O)c1C/C=C(\C)CCC(=O)O)C(=O)OC2; settings: Cryptococcus neoformans; 0.078 uM; remark: listed apart in the source
[11] = compound: O=S1(=O)C=C(Sc2nnc(-c3ccccc3)o2)c2ccccc21; assay: (§5) Inhibition of recombinant Cryptococcus neoformans His-tagged IMPDH expressed in Escherichia coli BL21 (DE3) at 2.5 uM assessed as Km for substrate using NAD as fixed substrate at 700 uM and IMP as second substrate with varying concentrations of 25 to 800 uM (reference value: 257.5 +/- 23 microM); method in brief: as §1
[12] = compound: COc1ccccc1-c1nnc(SC2=CS(=O)(=O)c3ccccc32)o1; assay: as §5; method in brief: as §1
[13] = substrate: COc1c(C)c2c(c(O)c1C/C=C(\C)CCC(=O)O)C(=O)OC2; settings: Cryptococcus neoformans; 0.156 uM; remark: listed apart in the source
[14] = compound: O=S1(=O)C=C(Sc2nnc(-c3ccccc3)o2)c2ccccc21; assay: (§6) Inhibition of recombinant Cryptococcus neoformans His-tagged IMPDH expressed in Escherichia coli BL21 (DE3) at 0.3 uM assessed as Vmax for substrate using NAD as fixed substrate at 700 uM and IMP as second substrate with varying concentrations of 25 to 800 uM (reference value: 1.5 microM/min); method in brief: as §1
[15] = compound: COc1ccccc1-c1nnc(SC2=CS(=O)(=O)c3ccccc32)o1; assay: as §6; method in brief: as §1
[16] = substrate: COc1c(C)c2c(c(O)c1C/C=C(\C)CCC(=O)O)C(=O)OC2; settings: Cryptococcus neoformans; 0.156 uM; remark: listed apart in the source
[17] = compound: O=S1(=O)C=C(Sc2nnc(-c3ccccc3)o2)c2ccccc21; assay: (§7) Inhibition of recombinant Cryptococcus neoformans His-tagged IMPDH expressed in Escherichia coli BL21 (DE3) at 0.3 uM assessed as Km for substrate using IMP as fixed substrate at 500 uM and NAD as second substrate with varying concentrations of 31.25 to 1300 uM (reference value: 257.5 +/- 23 microM); method in brief: as §1
[18] = compound: COc1ccccc1-c1nnc(SC2=CS(=O)(=O)c3ccccc32)o1; assay: as §7; method in brief: as §1
[19] = compound: COc1ccccc1-c1nnc(SC2=CS(=O)(=O)c3ccccc32)o1; assay: Inhibition of recombinant Cryptococcus neoformans His-tagged IMPDH expressed in Escherichia coli BL21 (DE3) at 0.3 uM assessed as Kcat for substrate using IMP as fixed substrate at 500 uM and NAD as second substrate with varying concentrations of 31.25 to 1300 uM (reference value: 21.5 /s); method in brief: as §1
[20] = compound: O=S1(=O)C=C(Sc2nnc(-c3ccccc3)o2)c2ccccc21; assay: (§8) Inhibition of recombinant Cryptococcus neoformans His-tagged IMPDH expressed in Escherichia coli BL21 (DE3) at 2.5 uM assessed as Kcat for substrate using NAD as fixed substrate at 700 uM and IMP as second substrate with varying concentrations of 25 to 800 uM (reference value: 21.5 /s); method in brief: as §1
[21] = compound: COc1ccccc1-c1nnc(SC2=CS(=O)(=O)c3ccccc32)o1; assay: as §8; method in brief: as §1
[22] = compound: O=S1(=O)C=C(Sc2nnc(-c3ccccc3)o2)c2ccccc21; assay: Inhibition of recombinant Cryptococcus neoformans His-tagged IMPDH expressed in Escherichia coli BL21 (DE3) at 0.3 uM assessed as Kcat for substrate using IMP as fixed substrate at 500 uM and NAD as second substrate with varying concentrations of 31.25 to 1300 uM (reference value: 1.5 /s)
[23] = substrate: COc1c(C)c2c(c(O)c1C/C=C(\C)CCC(=O)O)C(=O)OC2; settings: Cryptococcus neoformans; 0.039 uM
[24] = compound: O=S1(=O)C=C(Sc2nnc(-c3ccccc3)o2)c2ccccc21; assay: (§9) Inhibition of recombinant Cryptococcus neoformans His-tagged IMPDH expressed in Escherichia coli BL21 (DE3) at 2.5 uM assessed as Vmax for substrate using IMP as fixed substrate at 500 uM and NAD as second substrate with varying concentrations of 31.25 to 1300 uM (reference value: 1.5 microM/min); method in brief: as §1
[25] = compound: COc1ccccc1-c1nnc(SC2=CS(=O)(=O)c3ccccc32)o1; assay: as §9; method in brief: as §1
[26] = compound: O=S1(=O)C=C(Sc2nnc(-c3ccccc3)o2)c2ccccc21; assay: (§10) Inhibition of recombinant Cryptococcus neoformans His-tagged IMPDH expressed in Escherichia coli BL21 (DE3) at 10 uM assessed as Km for substrate using IMP as fixed substrate at 500 uM and NAD as second substrate with varying concentrations of 31.25 to 1300 uM (reference value: 257.5 +/- 23 microM); method in brief: as §1
[27] = compound: COc1ccccc1-c1nnc(SC2=CS(=O)(=O)c3ccccc32)o1; assay: as §10; method in brief: as §1

B1: Inosine-5'-monophosphate dehydrogenase (Cryptococcus neoformans var. neoformans serotype D (strain JEC21 /ATCC MYA-565) (Filobasidiella neoformans)), Q5KP44 (protein)
chain: MADTNPNAPPRSDSLLNPADALKYLEEYPRGDGLSLQELMDSRKNGGLTYNDFLVLPGHISFPASDVSLQSRATKNIVLNTPFLSSPMDTVTEDRMAIALALHGGLGIIHHNCSAEEQAAMVRRVKKYENGFITDPLCLGPDATVGDVLEIKAKFGFCGVPITETGAPNSKLLGIVTGRDVQFQDAETPIKSVMTTEVVTGSSPITLEKANSLLRETKKGKLPIVDSNGHLVSLVARSDLLKNQNYPYASKVPESKQLYCGAAIGTRPGDKDRLKLLAEAGLDVVVLDSSQGDSVYQIEFIKWIKQTYPKIEIIAGNVVTREQAAQLIAAGADGLRIGMGSGSICITQEVMAVGRPQGTAVYAVAEFASRFGIPCIADGGIGNIGHIAKALALGASAVMMGGLLAGTTESPGEYFYHEGKRVKVYRGMGSIEAMEHTQRGSASGKRSILNLDNAATARYFSEADAVKVAQGVSGDVADKGSINKFVPYLFTGLQHSFQDAGVKSVSELHSCARSGSLRFELRTASAQLEGGVHGLNSYTKRLFA
[1]
  Vmax: 1.5 µM/min
[2]
  Vmax: 1 µM/min
[3]
  Vmax: 1 µM/min
[4]
  kcat: 0.3 s⁻¹
[5]
  kcat: 1.1 s⁻¹
[6]
  kcat: 1.4 s⁻¹
[7]
  kcat: 1 s⁻¹
[8]
  kcat: 1 s⁻¹
[9]
  kcat: 0.6 s⁻¹
[10]
  Km: 53 µM
[11]
  Km: 187 µM
[12]
  Km: 165 µM
[13]
  kcat: 0.25 s⁻¹
[14]
  Vmax: 1.1 µM/min
[15]
  Vmax: 1.4 µM/min
[16]
  Km: 32 µM
[17]
  Km: 307 µM
[18]
  Km: 278 µM
[19]
  kcat: 1.5 s⁻¹
[20]
  kcat: 0.9 s⁻¹
[21]
  kcat: 1 s⁻¹
[22]
  kcat: 1.5 s⁻¹
[23]
  Vmax: 0.9 µM/min
[24]
  Vmax: 1.3 µM/min
[25]
  Vmax: 1.5 µM/min
[26]
  Km: 386 µM
[27]
  Km: 355 µM

From ChEMBL document CHEMBL4265991
